Xi reactivation: activators of inactive X chromosome reactivation, primary screen, imaging, XiGFP fibroblasts, GFP high-content imaging, set 2; 360,000 tested, 0.055% active; XiGFP mouse fibroblasts, % GFP-positive cells imaging, 3 d; cells co-treated with 5-aza-dC sensitizer; scaled so ellipticine positive control = 100%; activation, % at 7.58 µM; AID 743238, 2013;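 active = mean normalized replicate activation at least 10% and every replicate at or above 10%; inconclusive = only one of the two criteria met; inactive = mean below 10% and not all replicates reach 10%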
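Material: SV40-immortalized XiGFP fibroblast cells, line 68-5-11 | Buffer or medium: DMEM containing 5-aza-dC | Dosing: One concentration, pinned | Times: 3 d treatment, 15 min room-temperature fixation | Controls: Ellipticine 6 µM positive control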
SR-BI HDL uptake: inhibitors of SR-BI mediated HDL lipid uptake, primary screen, ldlA[mSR-BI] cells, fluorescence, single point; inhibition, % at 12.5 µM; Scavenger receptor class B member 1 (Mus musculus), Q61009; ldlA[mSR-BI] CHO cells, DiI-HDL uptake fluorescence, 3 h; 320,000 tested, 0.96% active;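 active = mean replicate inhibition of at least 70% and a set share of replicates each scoring 70 or more; inconclusive = meets just one of the two criteria; inactive = fails both criteria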
SR-BI uptake up: activators of SR-BI mediated DiI-HDL uptake, primary screen, ldlA[mSR-BI] CHO cells, DiI fluorescence; 3 h; 100 = double the neutral-control signal; activation, % at 12.5 µM; 320,000 tested, 0.096% active;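 active = mean replicate activation of at least 60% and every replicate at or above 60%; inconclusive = mean or all-replicate condition met, but not both; inactive = mean below 60% and not all replicates reaching 60%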
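System: LDL receptor-deficient CHO ldlA cells overexpressing murine SR-BI | Timing: 3 h uptake period with compound, 37 °C | Medium: HEPES-buffered (25 mM, pH 7.4) F12 plus 0.5% BSA | Dosing: Single-point compound dose | Signal: Bottom-read fluorescence, 550/595 nm | Read-out: Retained DiI signal reflecting DiI-HDL uptake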
ARNT-TACC3 inh: disruptors of ARNT/TACC3 protein interaction, primary screen, biochemical, AlphaScreen, single concentration; Transforming acidic coiled-coil-containing protein 3 (Homo sapiens), Q9Y6A5; AlphaScreen His-ARNT PAS-B/GST-TACC3 binding, luminescence; TACC3 fragment carries E629A point mutation; inhibition, % at 9.99 µM; 390,000 tested, 0.66% active; AID 623870, 2012;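 active = mean inhibition of replicates at least 50% and at least half of replicates each reaching 50%; inconclusive = half or more replicates reach 50% but mean below 50%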
NSD2 inh: NSD2 histone methyltransferase inhibitors, primary screen, biochemical, AlphaScreen, single concentration, set 2; NSD2 peptide methylation, 120 min; inhibition, % at 12.5 µM; 310,000 tested, 0.54% active; in the data active = inhibition above about 50%
Target sequence (O96028 whole entry, looked up): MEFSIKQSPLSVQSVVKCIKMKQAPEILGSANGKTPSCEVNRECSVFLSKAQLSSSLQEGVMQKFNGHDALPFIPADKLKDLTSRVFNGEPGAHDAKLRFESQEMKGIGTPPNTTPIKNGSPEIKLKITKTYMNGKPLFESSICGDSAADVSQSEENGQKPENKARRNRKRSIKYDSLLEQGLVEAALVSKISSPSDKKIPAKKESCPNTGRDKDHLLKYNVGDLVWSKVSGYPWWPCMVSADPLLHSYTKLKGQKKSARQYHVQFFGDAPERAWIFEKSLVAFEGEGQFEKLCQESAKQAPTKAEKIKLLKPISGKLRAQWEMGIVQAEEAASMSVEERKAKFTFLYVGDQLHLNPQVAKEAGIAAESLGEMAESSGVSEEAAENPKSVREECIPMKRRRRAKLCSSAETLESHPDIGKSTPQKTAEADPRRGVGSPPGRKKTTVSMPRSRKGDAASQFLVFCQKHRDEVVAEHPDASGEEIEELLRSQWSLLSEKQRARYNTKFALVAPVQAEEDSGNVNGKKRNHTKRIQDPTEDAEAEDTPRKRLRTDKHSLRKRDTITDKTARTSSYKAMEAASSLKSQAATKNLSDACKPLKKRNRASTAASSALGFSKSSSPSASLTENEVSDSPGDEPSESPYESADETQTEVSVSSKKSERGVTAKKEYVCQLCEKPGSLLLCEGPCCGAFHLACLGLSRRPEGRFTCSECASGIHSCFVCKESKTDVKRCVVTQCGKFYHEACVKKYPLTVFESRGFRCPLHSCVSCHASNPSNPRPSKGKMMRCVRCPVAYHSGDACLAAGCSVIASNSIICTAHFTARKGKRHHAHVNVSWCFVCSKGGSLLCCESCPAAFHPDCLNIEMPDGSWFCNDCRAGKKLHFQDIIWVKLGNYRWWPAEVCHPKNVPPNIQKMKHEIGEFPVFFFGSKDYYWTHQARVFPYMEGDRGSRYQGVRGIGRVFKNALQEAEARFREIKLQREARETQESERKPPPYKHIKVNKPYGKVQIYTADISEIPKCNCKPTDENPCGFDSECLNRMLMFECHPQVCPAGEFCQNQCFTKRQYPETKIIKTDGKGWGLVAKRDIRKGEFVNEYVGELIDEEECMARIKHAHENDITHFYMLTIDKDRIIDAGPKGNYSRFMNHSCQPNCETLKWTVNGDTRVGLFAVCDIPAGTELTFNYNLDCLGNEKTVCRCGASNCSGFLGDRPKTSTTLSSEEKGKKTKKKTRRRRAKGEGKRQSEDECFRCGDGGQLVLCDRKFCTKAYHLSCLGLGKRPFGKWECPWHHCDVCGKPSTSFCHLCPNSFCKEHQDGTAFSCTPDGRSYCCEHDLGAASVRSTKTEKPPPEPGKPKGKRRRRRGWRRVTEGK
HGIII-sPLA2 inh: human group III sPLA2 inhibitors, primary screen, biochemical, QFRET, BODIPY PC-A2 liposome substrate. QFRET BODIPY PC-A2 liposome hydrolysis, fluorescence. inhibition, % at 12.2 µM. 370,000 tested, 0.56% active;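 active = inhibition above mean plus 3 SD of compounds lying within the high and low control bounds, cut at about 19% in these data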
sPLA2 confirm: human group III sPLA2 inhibitors, confirmation, biochemical, QFRET, triplicate; shares compounds with HGIII-sPLA2 inh; recombinant hGIII-sPLA2, BODIPY PC-A2 QFRET fluorescence; inhibition, % at 12.2 µM; 2,000 tested, 34% active; AID 743280, 2014;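 active = mean inhibition across triplicates above the hit cutoff set in the earlier primary screen, cut at about 19% in these data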
535nm interf: 535nm fluorescence optical interference, confirmation, artefact control for HGIII-sPLA2 inhibitor project, biochemical, QFRET; inhibition, % at 12.2 µM; BODIPY FL product fluorescence interference; shares compounds with HGIII-sPLA2 inh; 2,000 tested, 8.5% active;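 active = average inhibition above the solvent-only control mean plus 3 SD, cut at about 6% in these data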
535nm interf DR: 535nm fluorescence optical interference, dose response, artefact control for HGIII-sPLA2 inhibitor project, biochemical, QFRET; shares compounds with HGIII-sPLA2 inh; BODIPY FL product fluorescence interference, cell-free; IC50, µM; 240 tested, under 10 active; AID 743455, 2014;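 active = IC50 at or below 10 µM; inactive = IC50 above 10 µM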
Large screens that a line does not name were inactive (follow-up assays come after a bar, where shown). Hits are enriched below; roughly 2% of the tested compounds scored in any of these assays.

CCOc1ccc(C(=O)NC(C(=O)NCCc2ccc(OC(F)F)cc2)C(C)C)cc1 (configuration not stated)	none
Cc1cc(NC(=O)CSc2ccc3nnc(-c4ccccn4)n3n2)no1	SR-BI uptake up inconclusive (no result: NSD2 inh)
Cc1ccc(CN(CC(=O)NCCc2ccccc2)C(=O)CCCC(=O)Nc2cc(C)on2)cc1	none (no result: Xi reactivation)
O=C(CSc1nc2ccccc2s1)NNC(=S)Nc1ccc(Cl)cc1	HGIII-sPLA2 inh 25.6 | sPLA2 confirm inactive | 535nm interf inactive
Cc1ccc(C(=O)OCC(=O)NC(C)c2ccccc2)s1 (configuration not stated)	none
O=C(Cc1ccc(Cl)cc1)NC(=S)Nc1ccccc1N1CCOCC1	none (no result: Xi reactivation)
O=C(CC1C(=O)NCCN1C(=O)Nc1ccc(F)cc1)Nc1cc(Cl)ccc1Cl (configuration not stated)	none
O=C(CSc1n[nH]c(=O)n1-c1ccc2c(c1)OCCO2)Nc1ccccc1	none
CCN(c1ccc(OC)cc1)S(=O)(=O)c1cc(-c2cc(C)no2)ccc1C(C)C	none (no result: NSD2 inh)
O=S(=O)(c1ccc(-c2n[nH]c(=S)o2)cc1)N1CCCC1	HGIII-sPLA2 inh 21.2 (no result: SR-BI HDL uptake, SR-BI uptake up) | sPLA2 confirm inactive | 535nm interf inactive
CCC(=O)N1C[C@@H](C)[C@@H](OC)CN(C)C(=O)c2cc(NC(=O)COC)ccc2OC[C@H]1C	none (no result: SR-BI HDL uptake, SR-BI uptake up, NSD2 inh, HGIII-sPLA2 inh)
CCc1cc2c(=O)[nH]c(COC)nc2s1	HGIII-sPLA2 inh 19.3 | sPLA2 confirm inactive | 535nm interf inactive
CNC(=O)c1ccc(-c2sc3nc(N4CCOCC4)c4c(c3c2N)CC(C)(C)OC4)o1	none (no result: Xi reactivation)
CN(C)C(CNC(=O)c1cnc(Cl)c(Cl)c1)c1ccccc1 (configuration not stated)	HGIII-sPLA2 inh 20.7 | sPLA2 confirm inactive | 535nm interf inactive
Cc1cnn(CCC(=O)NNC(=S)NCC(C)C)c1	HGIII-sPLA2 inh 22.3 | sPLA2 confirm inactive | 535nm interf inactive
CC(CN1CCN(C/C=C/c2ccccc2)CC1)c1ccccc1 (configuration not stated)	none (no result: SR-BI HDL uptake, SR-BI uptake up)
O=C(CSCc1ccccc1Cl)NNC(=S)Nc1ccccc1	HGIII-sPLA2 inh 40.6 (no result: Xi reactivation) | sPLA2 confirm 42.0 | 535nm interf inactive | 535nm interf DR inactive
S=c1[nH]nc(Cc2cccc3ccccc23)o1	HGIII-sPLA2 inh 24.5 | sPLA2 confirm inactive | 535nm interf inactive
O=C(COC(=O)C1CCCC1)Nc1cccc(Cl)c1Cl	none
Cc1noc(C)c1NC(=O)Nc1ccc2c(c1)C(=O)N([C@H](C)CO)C[C@H](C)[C@@H](CN(C)Cc1ccc(-c3ccccc3)cc1)O2	none (no result: SR-BI HDL uptake, SR-BI uptake up, NSD2 inh, HGIII-sPLA2 inh)
COc1ccc(NC(=S)NC(NC(=O)c2cccc(Cl)c2)C(Cl)(Cl)Cl)c([N+](=O)[O-])c1 (configuration not stated)	HGIII-sPLA2 inh 28.9 (no result: Xi reactivation) | sPLA2 confirm 52.1 | 535nm interf 11.8
COc1cc(OC)c(C2Nc3cccc4cccc(c34)N2)c(OC)c1	HGIII-sPLA2 inh 22.2 | sPLA2 confirm 37.2 | 535nm interf inactive | 535nm interf DR inactive
COc1ccc(NC(=O)CCSc2nnnn2C)cc1	none
O=C(NCCCc1ccccc1)c1ccccc1O	none (no result: Xi reactivation)
C=CCS/C(N)=N\N=C\c1c(O)ccc2ccccc12	HGIII-sPLA2 inh 20.3 | sPLA2 confirm 28.8 | 535nm interf inactive | 535nm interf DR inactive
Cc1ccc(CNC(=O)CSc2nc3[nH]ncc3c(=O)[nH]2)cc1	HGIII-sPLA2 inh 19.4 | sPLA2 confirm inactive | 535nm interf inactive
NC(=S)NNC(=O)C12CC3CC(CC(C3)C1)C2	HGIII-sPLA2 inh 21.4 | sPLA2 confirm inactive | 535nm interf inactive
CCCCNC(=S)NNC(=O)c1nn(C)c(C)c1Cl	HGIII-sPLA2 inh 23.3 (no result: Xi reactivation) | sPLA2 confirm 20.6 | 535nm interf inactive
COc1ccc(NC(=O)Cn2cc(C(C)=O)c3ccccc32)cc1	none
CSCc1cc(N(C)C)nc(SCc2ccc(Cl)c(Cl)c2)n1	HGIII-sPLA2 inh 20.9 (no result: Xi reactivation) | sPLA2 confirm inactive | 535nm interf inactive
CCc1cc(C(=O)Cc2cnn(-c3ccccc3)c2)c(O)cc1O	none (no result: Xi reactivation)
COc1ccc(C2Nc3ccccc3C(=O)N2c2ccccc2)cc1CSc1ccccn1 (configuration not stated)	none
C[C@H](NC(=O)C[C@H]1CC[C@H](NC(=O)C2CCOCC2)[C@@H](CO)O1)c1ccccc1	none (no result: SR-BI HDL uptake, SR-BI uptake up, NSD2 inh, HGIII-sPLA2 inh)
N#Cc1ccc(NC(=O)Nc2cccc(C#N)c2)cc1	none (no result: ARNT-TACC3 inh)
O=C(OCc1ccccc1)N1CCC2CC1c1cc(N3CCN(C(=S)NCCc4ccccc4)CC3)ccc12 (configuration not stated)	none (no result: SR-BI HDL uptake, SR-BI uptake up, ARNT-TACC3 inh, NSD2 inh)
Cc1ccc2sc(C)[n+](CCC(C)S(=O)(=O)[O-])c2c1 (configuration not stated)	HGIII-sPLA2 inh 19.6 (no result: ARNT-TACC3 inh, NSD2 inh) | sPLA2 confirm inactive | 535nm interf inactive
CCCCn1c(-c2cccnc2)n[nH]c1=S	HGIII-sPLA2 inh 22.0 | sPLA2 confirm inactive | 535nm interf inactive
CCOc1ccc(C(=O)Nc2cccc(C(=O)O)c2)cc1Cl	none (no result: ARNT-TACC3 inh)
COc1ccccc1C1Nc2cccc3cccc(c23)N1	HGIII-sPLA2 inh 21.1 (no result: Xi reactivation) | sPLA2 confirm 33.8 | 535nm interf 11.5
CC(C)(C)c1ccc(C#C[C@@H]2C=C[C@@H](O)[C@@H](CO)O2)cc1	HGIII-sPLA2 inh 20.3 (no result: SR-BI HDL uptake, SR-BI uptake up, ARNT-TACC3 inh) | sPLA2 confirm inactive | 535nm interf inactive
CCOc1ccccc1NC(=O)CCCN1C(=S)NC(C)(C)CC1C (configuration not stated)	HGIII-sPLA2 inh 21.5 | sPLA2 confirm 19.9 | 535nm interf inactive

Screening data: PubChem BioAssay, several laboratories
